Not all results are given here.
Apaf1 activ: activators of human Apaf-1 apoptosome, primary screen, biochemical, DEVD-Rh110 fluorescence, uHTS; Apoptotic protease-activating factor 1 (Homo sapiens), O14727; Apaf-1 apoptosome caspase-3 activation; active compounds read low; activity change, negative = activation, % at 20 µM; actives 0.31% (n = 330,000); AID 489031, 2010;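 active = activity change at or below -40% at 20 µM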
Target sequence (O14727 whole entry, looked up): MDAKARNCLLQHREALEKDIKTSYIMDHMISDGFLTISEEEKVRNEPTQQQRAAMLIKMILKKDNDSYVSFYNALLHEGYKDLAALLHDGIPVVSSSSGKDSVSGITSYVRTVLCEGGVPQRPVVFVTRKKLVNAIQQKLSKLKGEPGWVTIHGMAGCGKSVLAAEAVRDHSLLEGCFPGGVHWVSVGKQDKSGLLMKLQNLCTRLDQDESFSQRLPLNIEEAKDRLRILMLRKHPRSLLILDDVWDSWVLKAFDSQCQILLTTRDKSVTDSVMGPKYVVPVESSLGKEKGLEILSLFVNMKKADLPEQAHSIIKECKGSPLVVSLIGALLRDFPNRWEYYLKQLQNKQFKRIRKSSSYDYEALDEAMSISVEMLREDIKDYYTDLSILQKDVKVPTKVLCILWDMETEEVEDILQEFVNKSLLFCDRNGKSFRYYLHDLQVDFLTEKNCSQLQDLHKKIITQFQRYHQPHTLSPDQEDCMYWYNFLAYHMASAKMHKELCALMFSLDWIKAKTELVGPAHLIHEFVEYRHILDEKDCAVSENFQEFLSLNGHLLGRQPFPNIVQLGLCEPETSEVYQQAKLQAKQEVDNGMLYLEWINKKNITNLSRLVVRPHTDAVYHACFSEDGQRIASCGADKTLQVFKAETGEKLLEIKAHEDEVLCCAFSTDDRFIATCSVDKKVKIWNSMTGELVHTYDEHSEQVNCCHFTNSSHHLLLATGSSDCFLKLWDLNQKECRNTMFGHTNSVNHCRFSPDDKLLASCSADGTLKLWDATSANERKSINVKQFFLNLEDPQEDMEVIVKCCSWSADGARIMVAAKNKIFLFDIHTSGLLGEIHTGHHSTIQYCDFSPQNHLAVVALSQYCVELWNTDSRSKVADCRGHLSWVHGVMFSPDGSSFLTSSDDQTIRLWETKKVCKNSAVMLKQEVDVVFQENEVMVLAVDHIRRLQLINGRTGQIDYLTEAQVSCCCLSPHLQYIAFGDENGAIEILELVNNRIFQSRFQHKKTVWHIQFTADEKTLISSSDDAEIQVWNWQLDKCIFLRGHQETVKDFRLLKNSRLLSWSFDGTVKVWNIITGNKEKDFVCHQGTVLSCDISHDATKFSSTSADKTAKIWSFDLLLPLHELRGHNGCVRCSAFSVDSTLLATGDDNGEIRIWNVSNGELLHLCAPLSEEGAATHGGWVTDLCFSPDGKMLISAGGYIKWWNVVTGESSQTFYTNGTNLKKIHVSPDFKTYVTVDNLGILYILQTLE
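Material: reconstituted apoptosome of Apaf-1, cytochrome c, caspase-9, procaspase-3; times: 30 min preincubation, 50 min reaction, room temperature; measured by: fluorescence, 540 nm emission, 480 nm excitation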
Rh110 interf act: Rh110 fluorescence interference by putative Apaf-1 activators, confirmation, artefact control for Apaf-1 activator project, biochemical, 20 µM; shares compounds with Apaf1 activ; quenched caspase reaction, Ex480/Em540; fluorescence interference (activity change), % at 20 µM, hits read low; 980 tested, under 10 active; AID 504616, 2011;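 active = mean activity change at or below -40% when tested at 20 µM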
Apaf-1 act conf: Apaf-1 activators, single-dose retest, confirmation, biochemical, fluorescence, DEVD-Rh110, 20 µM; shares compounds with Apaf1 activ; reconstituted apoptosome caspase-3 activity; active compounds read low; activity change, negative = activation, % at 20 µM; actives 5% (n = 980); AID 504617, 2011;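 active = mean activity change at or below -40%, meaning activation of 40% or more, at 20 µM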
* hit, by the source's call; x = not tested or not shown.

SMILES | Apaf1 activ | Rh110 interf act | Apaf-1 act conf
N#Cc1cn(Cc2ccncc2)c(=O)[nH]c1=O | -181.6* | 3.3 | 13.5
CN1C(C(=O)NCC2CC2)CC2Cn3c(nc4cc5ccccc5cc43)C21 (stereo not drawn) | 41.5 | x | x
NS(=O)(=O)c1cccc(NC(=O)CCS(=O)(=O)c2ccc(Cl)cc2)c1 | -253.5* | 1.6 | 3.0
COc1cccc2sc3cc(C#CC4(O)CCCCC4)ccc3c(=O)c12 | 40.1 | x | x
CC12COC3(P(=O)(c4ccccc4)c4ccccc4)CC1CCC23CP(=O)(c1ccccc1)c1ccccc1 (stereo not drawn) | 41.3 | x | x
O=[N+]([O-])c1cccc(C=Nc2cccc3ccccc23)c1O | 93.4 | x | x
COc1ccc(C(c2c(C)[nH]n(-c3ccccc3)c2=O)c2c(C)[nH]n(-c3ccccc3)c2=O)cc1OC | 97.4 | x | x
Cc1[nH]n(-c2ccccc2)c(=O)c1/C=N/Nc1nncc(-c2ccccc2)n1 | 81.2 | x | x
COc1cccc(/C=N/NC(=O)NC23CC4CC(CC(C4)C2)C3)c1O | 40.1 | x | x
O=C(NN=c1c(=O)c2ccccc2c1=O)c1ccccc1 | 96.4 | x | x
CC(C)c1ccc2[nH]c(O)c(N=NC(=O)c3ccc(CSc4nncn4C)cc3)c2c1 | -74.3* | 2.3 | 10.1
Cn1c(=O)c2[nH]c(=O)cnc2n(C)c1=S | 56.3 | x | x
S=C(NCCc1ccc(Cl)cc1)NCc1ccco1 | -154.0* | 2.8 | 14.7
COCCNC(=O)CN1C(=O)NC2(CCOc3ccccc32)C1=O (stereo not drawn) | 45.7 | x | x
FC(F)(F)c1cc(CO[C@@H]2CCCN[C@@H]2c2ccccc2)cc(C(F)(F)F)c1 | 47.3 | x | x
CCn1c(=O)c2cc(C(=O)N(C)c3cc(C)ccc3OC)sc2c2ccccc21 | 53.4 | x | x
CCCCNC(=O)C(C)N(CCN(C)C)C(=O)CCCN1C(=O)NC(c2ccc([N+](=O)[O-])cc2)C(C(=O)OCc2ccccc2)=C1C (stereo not drawn) | 45.3 | x | x
COc1cc(NC2CCCCC2O)c2nc(-c3ccc(Cl)cc3)ccc2c1 (stereo not drawn) | 55.3 | x | x
CCN1CCc2c(sc(NC(=O)c3ccc4ccccc4c3)c2C(N)=O)C1 | 40.3 | x | x
COc1ccc(/C(O)=C2/C(=O)C(=O)N(Cc3ccco3)C2c2cccs2)cc1 (stereo not drawn) | -63.6* | 7.1 | 13.5
Cc1ccc(NC(=O)CN(C)C(=O)c2ccc3[nH]c4c(c3c2)CC(C)CC4)cc1 (stereo not drawn) | 58.9 | x | x
c1ccc(-c2sc3ccccc3c2-c2ccc(OCCN3CCCCC3)cc2)cc1 | 52.5 | x | x
Cc1[nH]c(=O)[nH]c(=O)c1S(=O)(=O)N1CCN(c2ccccc2F)CC1 | -517.3* | -0.4 | -2.7
N#Cc1ccccc1NC(=O)CN1CCN(Cc2ccccc2)CC1 | -41.6* | 19.1 | 10.9
CC(Oc1ccc2ccccc2c1)C(=O)NNC(=O)Nc1ccccc1F (stereo not drawn) | -132.1* | -4.6 | 10.9
SMILES | Apaf1 activ | Rh110 interf act | Apaf-1 act conf
Nc1ccc(Oc2ncccn2)cc1 | 43.5 | x | x
c1cc2cn[nH]c2cc1NC1CCCCCC1 | 52.8 | x | x
CCCCCCSc1cccc(-c2nc3cc(C)ccn3c2NCc2ccccc2)c1 | 40.3 | x | x
Nc1ccc(N2CCOCC2)c2nonc12 | 84.2 | x | x
COc1ccc(C[C@H]2CN3C(=NC[C@@H]3Cc3ccccc3)N2C[C@H](C)NC(=O)CCC2CCCCC2)cc1 | 51.6 | x | x
CN1CCc2cccc3c2[C@@H]1Cc1ccc(O)c(O)c1-3 | 49.9 | x | x
CCOc1ccc2nc(NC3=NC(c4ccc(OC)cc4)CC(=O)N3)nc(C)c2c1 (stereo not drawn) | 78.5 | x | x
O=C(Nc1ncn[nH]1)c1c(Cl)ccc(Cl)c1Cl | -46.6* | -2.5 | 9.7
CC1=[N+](C)c2ccc3ccccc3c2C1(C)C | 41.9 | x | x
Cc1ccc2[nH]c3c(c2c1)CN(C(=O)CN1CCCc2ccccc21)CC3 | 78.5 | x | x
O=C1Nc2ccccc2Nc2ccc([N+](=O)[O-])cc21 | 43.0 | x | x
Nc1ccc(C(=O)N/N=C/c2cccc(Oc3ccccc3)c2)cc1 | -64.4* | -4.0 | 14.3
O=C(NC1CCCCC1)C(c1ccncc1)N(C(=O)c1csnn1)c1ccccc1F (stereo not drawn) | -127.8* | 9.4 | 9.4
CCOc1cccc2sc(N(CCCN(C)C)C(=O)c3ccc(S(=O)(=O)N(CC)Cc4ccccc4)cc3)nc12 | 67.2 | x | x
COC(=O)c1c(N)n(-c2ccc(NC(C)=O)cc2)c2nc3ccccc3nc12 | 48.8 | x | x
O=C(NCCc1ccccc1)c1ccccc1SCC(=O)N1CCCC1 | 60.3 | x | x
CC(=O)Nc1ccc2nc3ccccc3nc2c1 | 49.8 | x | x
Cc1ccc(NC(=S)Nc2cccc3ccccc23)cc1F | 88.9 | x | x
CN1c2ccccc2C(C)(C)C12C=Nc1c(cc(N3CCOCC3)c3ccccc13)O2 (stereo not drawn) | 68.5 | x | x
COc1ccc(N2C(=O)[C@@H]3[C@H](C2=O)[C@H]2c4ccccc4C=CN2[C@@H]3C(=O)Nc2ccccc2)cc1 | 67.1 | x | x
CCN(CC)CCOC(=O)c1ccc(N/C=C(/C#N)c2nc(-c3cccc(OC)c3)cs2)cc1 | 55.4 | x | x
CCN(CC(=O)NCc1cccs1)C(=O)C1CC(=O)N(c2ccc(OC)cc2OC)C1 (stereo not drawn) | 51.4 | x | x
Cc1cc(C)c(C(N)=O)c(Nc2cccc3ccccc23)n1 | 96.2 | x | x
CCC(CC)c1nnc(NC(=O)CN2C(=O)c3ccccc3C2=O)s1 | 86.8 | x | x
COc1ccc(OC)c(-c2nn(-c3ccccc3)cc2C(=O)NCC(c2ccco2)N2CCCC2)c1 (stereo not drawn) | -117.3* | 11.4 | 13.7
SMILES | Apaf1 activ | Rh110 interf act | Apaf-1 act conf
CC(=O)c1c(-c2ccccc2)c2cc(Cl)ccc2[nH]c1=O | -49.2* | -1.9 | 8.4
c1ccc2c(-c3ccc(OCCN4CCCCC4)cc3)c(-c3ccsc3)sc2c1 | 59.1 | x | x
Cc1cc(F)c(F)c(C(=O)N2CCCCC2C)c1Cl (stereo not drawn) | -115.7* | 4.4 | 17.7
Cc1ccc(C)c(NC(=S)NC(NC(=O)OCc2ccccc2)C(Cl)(Cl)Cl)c1 (stereo not drawn) | -41.5* | 4.9 | 13.8
CCN(Cc1ccccc1)C(=O)c1c[nH]c2ccc(S(=O)(=O)N(C)CCC#N)cc2c1=O | -54.9* | 3.7 | 5.3
O=C1/C(=C/c2ccccn2)SC(=S)N1c1ccc(O)cc1 | -47.2* | -1.2 | -10.2
CC(=O)Nc1ccc(NC(=O)C2CC(=O)Nc3nc4ccccc4n32)cc1 (stereo not drawn) | -43.4* | 5.8 | 9.0
CCC1CCc2sc(C(=O)NCC(c3ccccc3OC)N3CCCC3)cc2C1 (stereo not drawn) | 49.3 | x | x
COc1ccc(C(=O)N2CCCCCC2)cc1OC1CCN(C(C)C)CC1 | -68.0* | -1.4 | -2.2
CC1CCN(C2=C(NS(=O)(=O)c3ccccc3)C(=O)c3ccccc3C2=O)CC1 | 60.0 | x | x
CN1CCN(c2ccc(S(=O)(=O)N3CCCCC3)cc2NC(=O)/C=C/c2ccc(Cl)c([N+](=O)[O-])c2)CC1 | 51.2 | x | x
COC(=O)C1=C(C)N(Cc2ccccc2)C(=NCc2cccc(Cl)c2)N[C@H]1c1cccc(F)c1 | 67.4 | x | x
Cc1ccc(N=Nc2c(N)[nH]n3c(=O)cc(-c4ccccc4)nc23)cc1 | 54.9 | x | x
Cc1ccc(S(=O)(=O)NC(=O)Nc2ccccc2)cc1 | -528.6* | 1.9 | 7.8
COc1ccc(Cn2c(N)c(C#N)c3nc4ccccc4nc32)cc1 | 50.4 | x | x
N#Cc1cc2ccc(N3CCOCC3)cc2cc1C#N | 82.2 | x | x
